From ChEMBL document CHEMBL1799923, “Design, synthesis, and biological activities of closantel analogues: structural promiscuity and its impact on Onchocerca volvulus” (J Med Chem, 2011) come the findings set out here.

pIC50, pKi: −log10 of the molar value. Active and inactive are the calls of the source.

Assay [1] has as its system Onchocerca volvulus. Description: Antiparasitic activity against Onchocerca volvulus assessed as inhibition of L3 to L4 larval molting at 100 uM after 6 days by using inverted microscopic analysis. The format is functional. The method, boiled down: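 Cryopreserved O. volvulus L3 larvae thawed at 37 °C, washed in NCTC/IMDM (1:1) with glutamine, penicillin and streptomycin, then set at […] worms per well in complete medium with 20% heat-inactivated FCS. Each well received 1.5 × 10^5 normal PBMCs; 10 wells per treatment, with DMSO and medium controls. Incubated at 37 °C in 5% CO2 for 6 days. Molting is scored by inverted microscopy as L4 larvae plus empty L3 casts.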

Assay [2] relates to Onchocerca ochengi. In words: Antiparasitic activity against Onchocerca ochengi assessed as effect on microfilarial mobility at 5 ug/ml measured every 24 hrs for 120 hrs by inverted microscopic analysis. The format is functional. A digest of the protocol:
(§1)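 Microfilariae isolated from cattle skin snips; ≥15 per well cocultured on a confluent monkey kidney epithelial feeder layer in RPMI-1640 complete medium (25 mM HEPES, 5% newborn calf serum, pH 7.4) with compound, 37 °C, 5% CO2, 5 days, no medium change. Motility scored by inverted microscope every 24 h. Viability checked at 120 h. Duplicate wells. Active = 100% motility loss versus control.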

The subject of assay [3] is Onchocerca ochengi. In words: Antiparasitic activity against Onchocerca ochengi assessed as effect on microfilarial mobility at 10 ug/ml measured every 24 hrs for 120 hrs by inverted microscopic analysis. The format is functional. The method, boiled down: as §1
The target in assay [4] is T1, Chitinase (Onchocerca volvulus, UniProt Q25615).
T1 sequence (Q25615 whole entry): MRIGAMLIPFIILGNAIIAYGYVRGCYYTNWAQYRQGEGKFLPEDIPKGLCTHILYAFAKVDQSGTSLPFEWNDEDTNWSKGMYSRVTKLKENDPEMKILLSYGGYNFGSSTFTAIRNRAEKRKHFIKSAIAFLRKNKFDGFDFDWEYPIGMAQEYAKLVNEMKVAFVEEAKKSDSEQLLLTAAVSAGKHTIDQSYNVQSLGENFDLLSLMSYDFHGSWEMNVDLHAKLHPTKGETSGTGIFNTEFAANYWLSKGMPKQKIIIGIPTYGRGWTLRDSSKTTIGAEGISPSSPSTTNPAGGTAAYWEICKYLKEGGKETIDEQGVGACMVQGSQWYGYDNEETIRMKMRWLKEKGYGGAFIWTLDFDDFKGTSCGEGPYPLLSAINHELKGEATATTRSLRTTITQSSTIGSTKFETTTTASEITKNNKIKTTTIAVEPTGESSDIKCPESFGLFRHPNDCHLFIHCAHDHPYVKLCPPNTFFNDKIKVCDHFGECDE
In words: Inhibition of Onchocerca volvulus L3 larvae chitinase using 4-methylumbelliferyl-N,N',N''-beta-chitotrioside as a profluorescent substrate after 10 mins by fluorometric analysis. The method, boiled down:
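OvCHT1 (1.25 units) with 20 μM 4-methylumbelliferyl-N,N',N''-β-chitotrioside in 200 mM NaCl, 20 mM Na3PO4 (pH 6.0), 1.0 mM EDTA and 0.5% DMSO at 37 °C. Screening used 25 μM compound, with a no-compound blank. Fluorescence increase is read over 10 min (ex 350 nm, em 440 nm). Triplicate reactions.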

For assay [5], the system named is Onchocerca volvulus. In words: Antiparasitic activity against Onchocerca volvulus assessed as larval toxicity at 100 uM after 6 days by using inverted microscopic analysis. The format is functional, organism-based.
Assay [6] deals with Onchocerca volvulus. Description: Antiparasitic activity against Onchocerca volvulus assessed as inhibition of L3 to L4 larval molting at 25 uM after 6 days by using inverted microscopic analysis. The format is functional, organism-based. A digest of the protocol:
(§2)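 Cryopreserved L3 thawed at 37 °C and washed. 5–10 larvae per well in complete medium with 20% heat-inactivated FCS plus 1.5 × 10^5 normal PBMCs. 10 wells per treatment. Compounds tested singly or as a 1:1 pair. DMSO and medium controls included. Incubated at 37 °C, 5% CO2. Molting scored on day 6 by inverted microscope as L4 plus empty L3 cast. Reported as percent molting.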

In assay [7] the test system is Onchocerca volvulus. In words: Antiparasitic activity against Onchocerca volvulus assessed as inhibition of L3 to L4 larval molting at 50 uM after 6 days by using inverted microscopic analysis. The format is functional, organism-based. A digest of the protocol: as §2
The test system of assay [8] is HEK-293T. In words: Protonophoric activity in human HEK293T cells assessed as mitochondrial membrane depolarization at 50 uM after 10 mins by flow cytometric analysis relative to closantel. The format is functional, cell-based. A digest of the protocol: (§3)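 HEK-293T/17 cells were trypsinized and resuspended at 1 × 10^6/mL in PBS. They were exposed to 50 μM compound (valinomycin control 200 nM) for 10 min at 37 °C, then stained with the JC-1 potential probe for 10 min at 37 °C. Cells were washed and analysed by flow cytometry using FL-1 green and FL-2 red channels.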
(A flow cytometer gives signals particle by particle.)

Assay [9] deals with HEK-293T. Description: Protonophoric activity in human HEK293T cells assessed as mitochondrial membrane depolarization at 50 uM after 10 mins by flow cytometric analysis relative to valinomycin. The format is functional, cell-based. The method, boiled down: as §3
For assay [10], the system named is HEK-293T. In words: Protonophoric activity in human HEK293T cells assessed as mitochondrial membrane depolarization at 200 uM after 10 mins by flow cytometric analysis. The format is functional, cell-based. A digest of the protocol: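 HEK-293T/17 cells trypsinized and resuspended at 1 × 10^6 cells/mL in PBS. Compound exposure is 10 min at 37 °C, with valinomycin as the depolarization control. JC-1 is then added for another 10 min at 37 °C. Cells are washed and analysed by flow cytometry in the green (FITC) and red (PE) channels for mitochondrial membrane polarization.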

The test system of assay [11] is HEK-293T. In words: Protonophoric activity in human HEK293T cells assessed as mitochondrial membrane depolarization at 50 uM after 10 mins by flow cytometric analysis. The format is functional, cell-based. A digest of the protocol:
as §3

As to `Cc1cc(C(C#N)c2ccc(Cl)cc2)c(Cl)cc1NC(=O)c1cc(I)cc(I)c1O` (stereo not given) [CLOSANTEL], the inhibition at 100 µM in assay [1] (144 h) worked out at 97.6%. The motility % at 5 µg/mL in [2] came to 100%. In assay [3], the motility % at 10 µg/mL was found to be 0%. For the same compound, in [4], the pIC50 is 5.80 and the negative-log Ki (pKi) was 6.33. Moreover, the outcome in assay [5] was inactive.

With `COc1ccc(NC(=O)c2cc(I)cc(I)c2O)cc1`, the motility % at 5 µg/mL in assay [2] came to 100%. Also, the motility % at 10 µg/mL in assay [3] worked out at 100%. Moreover, the negative-log IC50 (pIC50) in assay [4] was 5.06.

For `CC(C)c1cc(C(=O)Nc2ccc(Cl)cc2)c(O)c(C(C)C)c1`, the inhibition entry in [1] is “Active”. Also, the inhibition entry in [6] and in assay [7] was “inactive” in each case. Also, the result in assay [8] and in assay [9] was Active. In addition, the motility % at 5 µg/mL in assay [2] was 100%. Moreover, in [3], the motility % at 10 µg/mL amounted to 100%. In addition, the result in assay [5] was inactive.

In the case of `CC(C)[C@@H]1NC(=O)[C@H](C)OC(=O)[C@@H](C(C)C)NC(=O)[C@@H](C(C)C)OC(=O)[C@H](C(C)C)NC(=O)[C@H](C)OC(=O)[C@@H](C(C)C)NC(=O)[C@@H](C(C)C)OC(=O)[C@H](C(C)C)NC(=O)[C@H](C)OC(=O)[C@@H](C(C)C)NC(=O)[C@@H](C(C)C)OC1=O`, the outcome in [10] was Active.

Regarding `O=C(Nc1ccc(Cl)cc1)c1cc(Cl)cc(Cl)c1O`, the motility % at 5 µg/mL in assay [2] was 100%. Further, the motility % at 10 µg/mL in assay [3] is 29%. This compound gave a negative-log IC50 (pIC50) in [4] of 4.91.

As for `COc1ccc(NC(=O)c2cc(Br)cc(Br)c2O)cc1`, the motility % at 5 µg/mL in assay [2] amounted to 100%. Also, the motility % at 10 µg/mL in assay [3] was found to be 50%. For the same compound, the negative-log IC50 (pIC50) in assay [4] was 5.26.

Take `COc1ccc(NC(=O)c2cc(C(C)C)cc(C(C)C)c2O)cc1`: the motility % at 5 µg/mL in assay [2] was 50%. Moreover, in [3], the motility % at 10 µg/mL was determined as 25%.

As for `O=C(Nc1ccc(Cl)cc1)c1cc(I)ccc1O`, the motility % at 5 µg/mL in [2] came to 100%. Moreover, in assay [3], the motility % at 10 µg/mL was 100%.

Take `COc1ccc(NC(=O)c2cc(Cl)cc(Cl)c2O)cc1`: the motility % at 5 µg/mL in assay [2] was determined as 100%. In assay [3], the motility % at 10 µg/mL turned out to be 50%.

On to `O=C(Nc1ccc(Cl)cc1)c1cc(I)cc(I)c1O`, for which the motility % at 5 µg/mL in assay [2] turned out to be 100%. For the same compound, the motility % at 10 µg/mL in [3] turned out to be 0%. In assay [4], the pIC50 was 5.24.

Regarding `CC(C)c1ccc(NC(=O)c2cc(I)cc(I)c2O)cc1`, in assay [2], the motility % at 5 µg/mL came to 100%. For the same compound, the motility % at 10 µg/mL in assay [3] came out at 100%. In assay [4], the negative-log IC50 (pIC50) is 5.80.

With `Cc1ccc(NC(=O)c2cc(C(C)C)cc(C(C)C)c2O)cc1`, in assay [2], the motility % at 5 µg/mL came to 50%. Moreover, in assay [3], the motility % at 10 µg/mL worked out at 25%.

Take `O=C(Nc1ccccc1)c1cc(I)ccc1O`: in assay [2], the motility % at 5 µg/mL came to 100%. Also, the motility % at 10 µg/mL in assay [3] is 25%.

In the case of `O=C(Nc1ccccc1)c1cc(Br)cc(Br)c1O` [METABROMSALAN], the motility % at 5 µg/mL in assay [2] was 100%. Moreover, in assay [3], the motility % at 10 µg/mL was 50%.

Consider `O=C(Nc1ccccc1)c1cc(Cl)cc(Cl)c1O`, for which the motility % at 5 µg/mL in [2] stood at 100%. Besides, in assay [3], the motility % at 10 µg/mL amounted to 25%.

As for `O=C(Nc1ccc(I)cc1)c1cc(I)cc(I)c1O`, the inhibition entry in assay [1] is “Active”. Also, the inhibition result in assay [6] and in assay [7] was “inactive” throughout. For the same compound, the motility % at 5 µg/mL in [2] was determined as 100%. The result in [11] and in [5] was inactive. Besides, the motility % at 10 µg/mL in assay [3] worked out at 100%. Further, in [4], the negative logarithm of the IC50 (pIC50) is 6.20.

For the compound `COc1ccc(NC(=O)c2cc(I)ccc2O)cc1`, the motility % at 5 µg/mL in [2] is 100%. Moreover, the motility % at 10 µg/mL in assay [3] amounted to 100%.

With `O=C(Nc1ccc(F)cc1)c1cc(I)cc(I)c1O`, the motility % at 5 µg/mL in [2] turned out to be 100%. In assay [3], the motility % at 10 µg/mL was 100%. The compound also had a pIC50 in assay [4] of 6.06.

Take `CC(C)c1cc(C(=O)Nc2ccccc2)c(O)c(C(C)C)c1`: in [2], the motility % at 5 µg/mL turned out to be 100%. For the same compound, the motility % at 10 µg/mL in assay [3] amounted to 50%.

Turning to `Cc1ccc(NC(=O)c2cc(Br)cc(Br)c2O)cc1`, the motility % at 5 µg/mL in assay [2] came to 100%. For the same compound, the motility % at 10 µg/mL in [3] is 100%.

For the compound `O=C(Nc1ccc(Br)cc1)c1cc(I)cc(I)c1O`, in assay [2], the motility % at 5 µg/mL amounted to 100%. Also, the motility % at 10 µg/mL in assay [3] came out at 100%. This compound showed a pIC50 in assay [4] of 6.17.

As for `Cc1ccc(NC(=O)c2cc(Cl)cc(Cl)c2O)cc1`, the motility % at 5 µg/mL in [2] is 100%. Further, the motility % at 10 µg/mL in assay [3] was found to be 50%.

`Cc1ccc(NC(=O)c2cc(I)cc(I)c2O)cc1`: in assay [2], the motility % at 5 µg/mL was 100%. For the same compound, in [3], the motility % at 10 µg/mL stood at 100%. This compound showed a pIC50 in [4] of 5.77.

For `O=C(Nc1ccccc1)c1cc(I)cc(I)c1O`, in [2], the motility % at 5 µg/mL came out at 100%. Besides, in assay [3], the motility % at 10 µg/mL amounted to 100%.

Take `Cc1ccc(NC(=O)c2cc(I)ccc2O)cc1`: the motility % at 5 µg/mL in assay [2] came out at 50%. Besides, the motility % at 10 µg/mL in assay [3] worked out at 21%.

Take `O=C(Nc1ccc(Cl)cc1)c1cc(Br)cc(Br)c1O`: the motility % at 5 µg/mL in assay [2] amounted to 100%. Also, the motility % at 10 µg/mL in [3] worked out at 35%.

One may read the inhibition as how much of the control response was suppressed. A word on the pIC50: it is the IC50 on a negative log10 scale, so that one unit is a factor of ten. Low readings indicate a large IC50, high ones a small IC50. By pKi is commonly meant −log10 of the Ki, conventionally taken in molar units. Low values mean a high Ki, high ones a low Ki.
